The source of these data is ChEMBL document CHEMBL1145854, “Characteristics of selenazolidine prodrugs of selenocysteine: toxicity and glutathione peroxidase induction in V79 cells” (J Med Chem, 2003).

Holding throughout (conditions): Cricetulus griseus
The subject of assay [1] is V79. Kind of assay: Glutathione peroxidase activity in V79 cells at 20 uM expressed as fold induction of GPx activity to control value. Type of assay: cell-based. An outline of the steps:
(§1)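 V79 cells (5.0×10^5 per flask) adhered overnight, then exposed 48 h to compound in complete medium (pH 7–7.5), followed by 24 h in fresh medium. Cells were sonicated in Tris-HCl (50 mM, pH 7.5, EDTA, 2-mercaptoethanol) and centrifuged. Supernatant GPx was read as NADPH loss at 340 nm over 3 min with tert-butyl hydroperoxide, normalised to Bradford protein (N = 9), and given as fold over untreated control.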

The subject of assay [2] is V79. Description: Cytotoxicity activity against V79 cells. It is filed as functional, cell-based. An outline of the steps: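 V79 cells kept in D-MEM with 10% Fetal Clone I serum at 37 °C, 5% CO2, then seeded in 96-well plates and allowed to adhere overnight. Exposed 2 days to compound (0–3000 µM, pH 7–7.5, in complete medium). Viability read by MTS (2 h, 490 nm), expressed as percent of untreated control. IC50 taken by regression of viability vs concentration.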

Assay [3] relates to V79. Kind of assay: Glutathione peroxidase activity in V79 cells at 100 uM expressed as fold induction of GPx activity to control value. It is filed as cell-based. In short, it runs like this: as §1

The IC50 is the concentration that inhibits the measured activity by half. Low readings indicate greater potency, high ones weaker potency. `N#C[Se]Cc1ccc(C[Se]C#N)cc1` gave a Fold induction with V79 [1] of 1.5. Also, the 50% inhibitory concentration (IC50) with V79 [2] was found to be 12 µM.

Molecule `O=C1N[C@@H](C(=O)O)C[Se]1` registered a Fold induction with V79 [3] of 1.4. Moreover, the half-inhibitory concentration (IC50) in the assay on V79 [2] was > 3000 µM.

Take `C[Se]CC[C@H](N)C(=O)O` [SELENOMETHIONINE]: in the assay with V79 [3], the Fold induction stood at 1.8. Besides, in the assay with V79 [2], the concentration for half-maximal inhibition (IC50) was determined as 267 µM.

Consider `O=[Se](O)O` [SODIUM SELENITE], for which the half-inhibitory concentration (IC50) with V79 [2] was 17 µM.

Molecule `O=[Se](=O)(O)O` [SODIUM SELENATE] registered a Fold induction in the assay on V79 [3] of 1.9. The half-inhibitory concentration (IC50) with V79 [2] turned out to be 292 µM.

Turning to `O=C1N[C@H](C(=O)O)C[Se]1`, the Fold induction with V79 [3] came to 4.6. In the assay with V79 [2], this molecule came in with an IC50 of 451 µM.

Molecule `C[Se]C[C@H](N)C(=O)O` [METHYLSELENOCYSTEINE] displayed a Fold induction with V79 [3] of 1.5. In the assay with V79 [2], this molecule yielded an IC50 of 472 µM.

`CC1N[C@H](C(=O)O)C[Se]1` (some centres undefined): in the assay with V79 [3], the Fold induction is 2.1. In the assay on V79 [2], this molecule registered a 50% inhibitory concentration (IC50) of 79 µM.

Consider `CC1N[C@@H](C(=O)O)C[Se]1` (some centres undefined), for which, in the assay on V79 [3], the Fold induction is 1.3. The IC50 with V79 [2] came out at 160 µM.

Consider `O=C(O)[C@@H]1C[Se]CN1`, for which, in the assay with V79 [3], the Fold induction is 5.9. The same molecule displayed an IC50 in the assay on V79 [2] of 317 µM.
